{"source": "ChEMBL document CHEMBL5705886", "about": "“GSK1070916, a potent Aurora B/C kinase inhibitor with broad antitumor activity in tissue culture cells and human tumor xenograft models” (Mol Cancer Ther, 2009)", "key": {"Raji": {"tested_on": "Raji", "assay": "Antiproliferative activity against human Raji cells assessed as inhibition of cell viability measured for 6 to 7 days by cell titer glo assay", "type": "functional, cell-based", "method_in_brief": "(§1)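 Cells seeded in recommended growth medium, held overnight at 37°C in 5% CO2, then exposed to serial dilutions of inhibitor for 6–7 d. A time-zero plate was read with CellTiter-Glo at dosing. Luminescent viability read at the end. No-cell wells subtracted as background, data expressed as percent of DMSO control.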"}, "[1]": {"assay": "Toxicity in SCID nude mouse xenografted with human COLO 205 cells assessed as drug tolerance at 25 to 100 mg/kg, ip administered once daily for 5 consecutive days with 2 days off scheduled for 2 cycles measured upto 60 days", "type": "organism-based", "conditions": "in vivo, 1440 h, dose 25-100 mg/kg, time 60 day"}, "OCI-AML-3": {"tested_on": "OCI-AML-3", "assay": "Antiproliferative activity against human OCI-AML-3 cells assessed as inhibition of cell viability measured for 6 to 7 days by cell titer glo assay", "type": "functional, cell-based", "method_in_brief": "as §1"}, "K562": {"tested_on": "K562", "assay": "Antiproliferative activity against human K562 cells assessed as inhibition of cell viability measured for 6 to 7 days by cell titer glo assay", "type": "functional, cell-based", "method_in_brief": "(§2)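 Cells seeded in recommended growth medium, incubated overnight at 37°C in 5% CO2, then exposed to serial dilutions of inhibitor for 6–7 d. A parallel plate was read with CellTiter-Glo at compound addition as a T=0 value. The luminescent viability readout had no-cell background subtracted and was expressed as % of DMSO control.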"}, "A2780": {"tested_on": "A2780", "assay": "Antiproliferative activity against human A2780 cells assessed as inhibition of cell viability measured for 6 to 7 days by cell titer glo assay", "type": "functional, cell-based", "method_in_brief": "(§3)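 Tumor lines plated in recommended growth media, overnight at 37°C, 5% CO2, then given serial dilutions; a T=0 plate read with CellTiter-Glo at dosing. After 6–7 d of exposure, viability read by CellTiter-Glo luminescence. No-cell wells subtracted, data expressed as % of DMSO control.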"}, "HN5": {"tested_on": "HN5", "assay": "Antiproliferative activity against human HN5 cells assessed as inhibition of cell viability measured for 6 to 7 days by cell titer glo assay", "type": "functional, cell-based", "method_in_brief": "as §2"}, "DG-75": {"tested_on": "DG-75", "assay": "Antiproliferative activity against human DG-75 cells assessed as inhibition of cell viability measured for 6 to 7 days by cell titer glo assay", "type": "functional, cell-based", "method_in_brief": "as §3"}, "CMK": {"tested_on": "CMK", "assay": "Antiproliferative activity against human CMK cells assessed as inhibition of cell viability measured for 6 to 7 days by cell titer glo assay", "type": "functional, cell-based", "method_in_brief": "as §3"}, "[2]": {"assay": "Antiproliferative activity against human BCP-1 cells assessed as inhibition of cell viability measured for 6 to 7 days by cell titer glo assay", "type": "functional, cell-based", "method_in_brief": "as §3"}, "[3]": {"assay": "Antiproliferative activity against human F-36P cells assessed as inhibition of cell viability measured for 6 to 7 days by cell titer glo assay", "type": "functional, cell-based", "method_in_brief": "as §3"}, "HL-60": {"tested_on": "HL-60", "assay": "Antitumor activity in human HL-60 cells xenografted in SCID mouse assessed as reduction in tumor growth at 100 mg/kg, ip administered once daily for 5 consecutive days with 2 days off scheduled for 2 cycles measured upto 60 days", "type": "functional, organism-based", "conditions": "time 60.0 day"}, "[4]": {"assay": "Antiproliferative activity against human DND41 cells assessed as inhibition of cell viability measured for 6 to 7 days by cell titer glo assay", "type": "functional, cell-based", "method_in_brief": "as §3"}, "GA-10": {"tested_on": "GA-10", "assay": "Antiproliferative activity against human GA-10 cells assessed as inhibition of cell viability measured for 6 to 7 days by cell titer glo assay", "type": "functional, cell-based", "method_in_brief": "as §3"}, "[5]": {"assay": "Toxicity in SCID nude mouse xenografted with human A549 cells assessed as drug tolerance at 25 to 100 mg/kg, ip administered once daily for 5 consecutive days with 2 days off scheduled for 3 cycles measured upto 60 days", "type": "organism-based", "conditions": "in vivo, 1440 h, dose 25-100 mg/kg, time 60 day"}, "PANC-1": {"tested_on": "PANC-1", "assay": "Antiproliferative activity against human PANC-1 cells assessed as inhibition of cell viability measured for 6 to 7 days by cell titer glo assay", "type": "functional, cell-based", "method_in_brief": "as §1"}, "MV-4-11 (human)": {"tested_on": "MV-4-11 (human)", "assay": "Antitumor activity in human MV-4-11 cells xenografted in NOD-SCID mouse assessed as median survival time at 10 mg/kg, ip administered once daily for 5 consecutive days with 2 days off scheduled for 3 cycles measured upto 120 days", "conditions": "time <= 120 day"}, "[6]": {"assay": "Antiproliferative activity against human MEC-1 cells assessed as inhibition of cell viability measured for 6 to 7 days by cell titer glo assay", "type": "functional, cell-based", "conditions": "MEC1", "method_in_brief": "as §2"}, "COLO 205": {"tested_on": "COLO 205", "assay": "Antitumor activity in human COLO 205 cells xenografted in nude mouse assessed as reduction in tumor growth at 25 to 100 mg/kg, ip administered once daily for 5 consecutive days with 2 days off scheduled for 2 cycles measured upto 60 days", "conditions": "dose 25-100 mg/kg, time 60.0 day"}, "A549": {"tested_on": "A549", "assay": "Induction of mitotic alteration in human A549 cells formation of malformed bipolar at 12 to 330 nmol/L incubated for 24 hrs by immunofluorescent microscopy based analysis", "type": "functional, cell-based", "conditions": "dose lower […], dose upper 330.0 nmol/L"}, "NCI-H460": {"tested_on": "NCI-H460", "assay": "Antiproliferative activity against human NCI-H460 cells assessed as inhibition of cell viability measured for 6 to 7 days by cell titer glo assay", "type": "functional, cell-based", "method_in_brief": "as §1"}, "SK-MEL-28": {"tested_on": "SK-MEL-28", "assay": "Antiproliferative activity against human SK-MEL-28 cells assessed as inhibition of cell viability measured for 6 to 7 days by cell titer glo assay", "type": "functional, cell-based", "method_in_brief": "as §1"}, "HCT-8": {"tested_on": "HCT-8", "assay": "Antiproliferative activity against human HCT-8 cells assessed as inhibition of cell viability measured for 6 to 7 days by cell titer glo assay", "type": "functional, cell-based", "method_in_brief": "as §3"}, "SUD4": {"tested_on": "SUD4", "assay": "Antiproliferative activity against human SU-DHL-4 cells assessed as inhibition of cell viability measured for 6 to 7 days by cell titer glo assay", "type": "functional, cell-based", "method_in_brief": "as §1"}, "HCT-116": {"tested_on": "HCT-116", "assay": "In vivo inhibition of Aurora B in human HCT-116 cells xenografted in athymic nude mouse assessed as inhibition of HH3-S10 phosphorylation administered as single ip dose incubated for 0.5 to 72 hrs", "type": "functional, organism-based", "conditions": "dose 25-100 mg/kg, time 0.5-72 hrs"}, "[7]": {"assay": "Toxicity in SCID nude mouse xenografted with human NCI-H460 cells assessed as drug tolerance at 25 to 100 mg/kg, ip administered once daily for 5 consecutive days with 2 days off scheduled for 3 cycles measured upto 60 days", "type": "organism-based", "conditions": "in vivo, 1440 h, dose 25-100 mg/kg, time < 60 day"}, "Rec1": {"tested_on": "Rec1", "assay": "Antiproliferative activity against human REC1 cells assessed as inhibition of cell viability measured for 6 to 7 days by cell titer glo assay", "type": "functional, cell-based", "method_in_brief": "as §1"}, "[8]": {"assay": "Antiproliferative activity against human RKOE6 cells assessed as inhibition of cell viability measured for 6 to 7 days by cell titer glo assay", "type": "functional, cell-based", "method_in_brief": "as §1"}}, "note": "Active and inactive are the calls of the source. No cut-off for these calls is given here.", "data": [{"molecule": "CCn1cc(-c2ccnc3[nH]c(-c4cccc(CN(C)C)c4)cc23)c(-c2ccc(NC(=O)N(C)C)cc2)n1", "note": "[GSK-1070916]", "values": [{"measurement": "EC50", "setting": "Raji", "result": 0.003, "unit": "µM"}, {"measurement": "Activity", "setting": "[1]", "result": "Non-Toxic"}, {"measurement": "EC50", "setting": "OCI-AML-3", "result": 0.004, "unit": "µM"}, {"measurement": "EC50", "setting": "K562", "result": 0.013, "unit": "µM"}, {"measurement": "EC50", "setting": "A2780", "result": 0.005, "unit": "µM"}, {"measurement": "EC50", "setting": "HN5", "result": 0.01, "unit": "µM"}, {"measurement": "EC50", "setting": "DG-75", "result": 0.018, "unit": "µM"}, {"measurement": "EC50", "setting": "CMK", "result": 0.027, "unit": "µM"}, {"measurement": "EC50", "setting": "[2]", "result": 0.031, "unit": "µM"}, {"measurement": "EC50", "setting": "[3]", "result": 0.01, "unit": "µM"}, {"measurement": "Activity", "setting": "HL-60", "result": "Active"}, {"measurement": "EC50", "setting": "[4]", "result": 0.787, "unit": "µM"}, {"measurement": "EC50", "setting": "GA-10", "result": 0.004, "unit": "µM"}, {"measurement": "Activity", "setting": "[5]", "result": "Non-Toxic"}, {"measurement": "EC50", "setting": "PANC-1", "result": 0.013, "unit": "µM"}, {"measurement": "MST", "setting": "MV-4-11 (human)", "result": 70, "unit": "days"}, {"measurement": "EC50", "setting": "[6]", "result": 0.01, "unit": "µM"}, {"measurement": "Activity", "setting": "COLO 205", "result": "inactive"}, {"measurement": "Activity", "setting": "A549", "result": "Active"}, {"measurement": "EC50", "setting": "NCI-H460", "result": 0.014, "unit": "µM"}, {"measurement": "EC50", "setting": "SK-MEL-28", "result": 0.007, "unit": "µM"}, {"measurement": "EC50", "setting": "HCT-8", "result": 0.038, "unit": "µM"}, {"measurement": "EC50", "setting": "SUD4", "result": 0.005, "unit": "µM"}, {"measurement": "Activity", "setting": "HCT-116", "result": "Dose-Dependent Effect"}, {"measurement": "Activity", "setting": "[7]", "result": "Non-Toxic"}, {"measurement": "EC50", "setting": "Rec1", "result": 0.077, "unit": "µM"}, {"measurement": "EC50", "setting": "[8]", "result": 0.007, "unit": "µM"}]}]}
